One compound from paper PMC5392356 (Nature chemical biology, 2017) can be followed below.

Assay [1] has as its target T1, Brd3 (Homo sapiens, UniProt Q15059). Nature of the assay: Isobaric tagging. In kind it is cell-based. As to conditions: HeLa cells, 24 h, proteomics.
In assay [2] the target is T2, Brd2 (Homo sapiens, UniProt P25440). Nature of the assay: BET protein degradation in HeLa cells, Western blot. The format is cell-based. As to conditions: 24 h. Summed up: (§1)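 HeLa cells were kept in DMEM with 10% FBS, […], penicillin/streptomycin at 37 °C, 5% CO2. They were seeded in six-well plates and treated the next day. They were PBS-washed and lysed on ice in RIPA with protease inhibitors, Benzonase and 0.5 mM MgCl2, then sonicated and centrifuged. Protein was quantified by BCA. Immunoblots used Brd2, Brd3, Brd4 and β-actin antibodies with IRDye 800CW secondaries; band intensities were quantified on an Odyssey imager.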
A general note: In western blotting, separated proteins are transferred to a membrane and probed.

In assay [3] the target is T3, Brd4 (Homo sapiens, UniProt O60885). Nature of the assay: Isobaric tagging. In kind it is cell-based. To be noted: HeLa cells, AT1 1 µM, 24 h; 5,674 proteins quantified.
The target of assay [4] is T1, Brd3. Nature of the assay: BET protein degradation in HeLa cells, Western blot. As to conditions: 24 h. In kind it is cell-based. In short, it runs like this: as §1
Assay [5] has as its target T2, Brd2. Nature of the assay: Isobaric tagging. In kind it is cell-based. To be noted: HeLa cells, 24 h, proteomics.
Assay [6] has as its target T3, Brd4. Nature of the assay: BET protein degradation in HeLa cells, Western blot. In kind it is cell-based. As to conditions: 24 h, 1–3 μM. In short, it runs like this: as §1
The next assay has as its target VCB and Brd4^BD2 (Homo sapiens, UniProt O60885+P40337). Nature of the assay: ITC, VCB titrated into PROTAC:BD complex. The format is binding. (ITC needs no label: the signal is the heat of the interaction.)
Where [7] appears, read: ITC 25 °C, VCB into PROTAC:Brd4^BD2 vs VCB into PROTAC.

VCB and Brd4^BD2, sequence (P40337 54-213, other chains not shown): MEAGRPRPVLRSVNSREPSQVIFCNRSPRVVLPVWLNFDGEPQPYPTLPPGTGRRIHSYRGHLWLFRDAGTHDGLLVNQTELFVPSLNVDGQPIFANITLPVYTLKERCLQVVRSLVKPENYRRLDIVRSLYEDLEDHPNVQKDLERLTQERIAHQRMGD
VCB and Brd4^BD2, sequence (Q15370 1-104, other chains not shown, further chain): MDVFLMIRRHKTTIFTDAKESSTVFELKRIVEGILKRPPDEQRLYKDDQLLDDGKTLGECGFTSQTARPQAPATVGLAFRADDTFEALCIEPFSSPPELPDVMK
VCB and Brd4^BD2, sequence (Q15369 17-112, other chains not shown, further chain): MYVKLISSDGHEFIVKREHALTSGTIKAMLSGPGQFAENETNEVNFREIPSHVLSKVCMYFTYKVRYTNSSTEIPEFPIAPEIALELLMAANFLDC
T1 sequence (Q15059 whole entry): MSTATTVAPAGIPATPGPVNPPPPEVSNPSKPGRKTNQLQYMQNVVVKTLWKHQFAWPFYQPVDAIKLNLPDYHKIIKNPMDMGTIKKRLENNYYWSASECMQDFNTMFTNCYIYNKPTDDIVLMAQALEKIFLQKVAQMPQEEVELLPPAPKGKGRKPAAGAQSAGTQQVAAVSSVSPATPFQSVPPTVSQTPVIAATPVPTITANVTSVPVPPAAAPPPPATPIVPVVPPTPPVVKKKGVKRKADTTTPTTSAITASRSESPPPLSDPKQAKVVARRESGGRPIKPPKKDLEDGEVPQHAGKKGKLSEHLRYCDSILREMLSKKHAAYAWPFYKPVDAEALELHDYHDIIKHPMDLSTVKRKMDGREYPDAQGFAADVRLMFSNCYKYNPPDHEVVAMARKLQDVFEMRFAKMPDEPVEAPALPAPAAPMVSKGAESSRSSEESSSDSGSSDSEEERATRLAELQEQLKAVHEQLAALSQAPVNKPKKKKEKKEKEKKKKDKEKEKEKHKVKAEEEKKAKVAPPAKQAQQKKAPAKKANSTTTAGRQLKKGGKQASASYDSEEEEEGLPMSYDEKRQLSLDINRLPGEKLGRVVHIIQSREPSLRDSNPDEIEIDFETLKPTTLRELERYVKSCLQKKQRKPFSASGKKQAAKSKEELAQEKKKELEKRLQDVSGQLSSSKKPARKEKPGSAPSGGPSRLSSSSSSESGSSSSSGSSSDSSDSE
T2 sequence (P25440 whole entry): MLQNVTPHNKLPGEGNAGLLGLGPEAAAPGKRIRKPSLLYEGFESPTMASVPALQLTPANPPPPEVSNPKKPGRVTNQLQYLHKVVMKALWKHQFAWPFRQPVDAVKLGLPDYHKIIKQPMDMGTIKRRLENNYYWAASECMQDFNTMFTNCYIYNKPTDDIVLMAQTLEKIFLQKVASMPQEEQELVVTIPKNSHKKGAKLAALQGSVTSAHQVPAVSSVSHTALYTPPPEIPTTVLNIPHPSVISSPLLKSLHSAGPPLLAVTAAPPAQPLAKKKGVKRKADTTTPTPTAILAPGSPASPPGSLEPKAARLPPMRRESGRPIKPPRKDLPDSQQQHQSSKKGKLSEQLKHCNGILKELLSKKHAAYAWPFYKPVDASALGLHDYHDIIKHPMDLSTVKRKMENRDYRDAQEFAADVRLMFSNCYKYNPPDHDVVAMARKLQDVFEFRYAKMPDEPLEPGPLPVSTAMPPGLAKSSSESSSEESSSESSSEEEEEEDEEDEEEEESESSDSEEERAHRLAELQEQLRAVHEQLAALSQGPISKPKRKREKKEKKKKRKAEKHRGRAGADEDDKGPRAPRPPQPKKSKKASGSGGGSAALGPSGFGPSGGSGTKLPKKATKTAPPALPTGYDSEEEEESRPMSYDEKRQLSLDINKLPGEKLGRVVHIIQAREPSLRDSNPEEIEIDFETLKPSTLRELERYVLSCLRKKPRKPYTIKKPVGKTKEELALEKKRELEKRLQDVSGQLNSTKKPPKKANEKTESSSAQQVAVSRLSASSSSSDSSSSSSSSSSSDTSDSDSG

As for `CC(=O)N[C@H](C(=O)N1C[C@H](O)C[C@H]1C(=O)NCc1ccc(-c2scnc2C)cc1)C(C)(C)SCCCCCCNC(=O)C[C@@H]1N=C(c2ccc(Cl)cc2)c2c(sc(C)c2C)-n2c(C)nnc21` [AT1, (2S,4R)-1-((R)-2-acetamido-3-((6-(2-((S)-4-(4-chlorophenyl)-2,3,9-trimethyl-6H-thieno[3,2-f][1,2,4]triazolo[4,3-a][1,4]diazepin-6-yl)acetamido)hexyl)thio)-3-methylbutanoyl)-4-hydroxy-N-(4-(4-methylthiazol-5-yl)benzyl)pyrrolidine-2-carboxamide], the “effect on protein level of Brd3” value on Brd3 [1] is “no effect on protein levels”. For the same compound, the “activity against Brd2 (protein level by immunoblot)” value on Brd2 [2] is “negligible activity”. Further, the “Brd4 protein level after treatment (depleted to)” value on Brd4 [3] is ~ 40%. The “activity against Brd3 (protein level by immunoblot)” value on Brd3 [4] was “negligible activity”. The “effect on protein level of Brd2” value on Brd2 [5] is “no effect on protein levels”. Also, at Brd4 [6], the “Brd4 protein level by immunoblot” value is given as “depletion of Brd4”. Besides, on VCB and Brd4^BD2 (setting [7]), the “ΔpKd (pKd ternary − pKd binary)” value is 0.84 ± 0.07 and the “α (cooperativity, Kd binary/Kd ternary)” value was found to be 7. The “ΔG (binary + ternary), stability of ternary complex” value at VCB and Brd4^BD2 (ITC, Brd4^BD2) is -84.5 ± 0.84 kJ/mol.
